Activity calls are given as the source filed them. No cut-off for these calls is given here.

Test [1] concerns MCF7. As to the kind of experiment: Inhibition of estrogen receptor positive MCF-7 cell proliferation as cell number after 10 days at 10e-7 M. The class given is functional, Homo sapiens. The procedure, abridged: (§1)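 MCF-7 cells were grown in McCoy's 5a medium with fetal bovine serum stripped by DCC (0.5 h, 45 °C). Compounds were dissolved in ethanol (final ≤0.5%) and diluted in complete medium. Cells were seeded at 5×10^4 cells/plate. On day 10, three replicate plates per group were counted by Coulter counter, three counts per plate. Percent T/C = test/control. In a retest, compounds were given at 10^-7 M with 17β-estradiol at 10^-7 or 10^-8 M.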

Test [2] deals with MCF7. In words: Inhibition of estrogen receptor positive MCF-7 cell proliferation as cell number after 10 days at 10e-8 M. Type of test: functional, Homo sapiens. The procedure, abridged:
as §1

For test [3], the system named is MCF7. As to the kind of experiment: Inhibition of estrogen receptor positive MCF-7 cell proliferation as percent treated/control cell number after 10 days at 10e-7 M. The class given is functional, Homo sapiens. The procedure, abridged: as §1
The test system of test [4] is MCF7. In words: Inhibition of estrogen receptor positive MCF-7 cell proliferation as percent treated/control cell number after 10 days at 10e-8 M. The class given is functional, Homo sapiens. An outline of the steps: as §1
The subject of test [5] is MCF7. In words: Inhibition of estrogen receptor positive MCF-7 cell proliferation as cell number after 10 days at 10e-6 M. Type of test: functional, Homo sapiens. The procedure, abridged: as §1
In test [6] the test system is MCF7. In words: Inhibition of estrogen receptor positive MCF-7 cell proliferation as percent treated/control cell number after 10 days at 10e-6 M. The class given is functional, Homo sapiens. The procedure, abridged:
as §1

Test [7] concerns the target T1, Estrogen receptor (Mus musculus) (UniProt O08537+P19785). In words: Antiestrogenic activity in uterotrophic test in mice at 3.3 ug. Type of test: functional. The procedure, abridged:
(§2)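 Immature female NMRI mice, 20 days old (14.5 ± 1.2 g), randomly grouped 10 per group. Each received a daily sc injection for 3 days of 0.1 mL olive oil solution containing test compound, together with estrone to stimulate uterine growth. Uteri were removed 24 h after the last injection and weighed. Results are reported as % inhibition of the estrone-stimulated uterine weight gain, mean ± SD.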

Test [8] has as its target T1, Estrogen receptor (Mus musculus). In words: Antiestrogenic activity in uterotrophic test in mice at 1000 ug. The class given is functional. The procedure, abridged: as §2
The target is the same in test [9]. As to the kind of experiment: Inhibitory activity in mouse uterine weight test at 100 ug. Type of test: functional. An outline of the steps:
(§3)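 Antiuterotrophic (Dorfman) assay in immature 20-day-old female NMRI mice, groups of 10. Uterine growth was stimulated with estrone (0.1 μg) and the test compound was given alongside it, sc daily for 3 days in 0.1 mL olive oil. Uteri were taken 24 h after the last dose. Uterine weight is reported as means ± SD and inhibition as % of the estrone-stimulated response.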

For test [10] the target is unchanged. In words: Inhibitory activity in mouse uterine weight test at 1000 ug. The class given is functional. The procedure, abridged:
as §3

For test [11] the target is unchanged. As to the kind of experiment: Antiestrogenic activity in uterotrophic test in mice at 100 ug. The class given is functional. An outline of the steps:
as §2

Test [12] concerns Estrogen receptor (Bos taurus). As to the kind of experiment: Displacement of [3H]estradiol from calf estrogen receptor. For orientation: Loss of bound radioactivity is the signal in a displacement assay; it reports binding, not function.
Test [13] has as its target T1, Estrogen receptor (Mus musculus). As to the kind of experiment: Inhibitory activity in mouse uterine weight test at 0.1 ug. The class given is functional. The procedure, abridged: as §3
The target is the same in test [14]. In words: Antiestrogenic activity in uterotrophic test in mice at 0 ug. The class given is functional. An outline of the steps:
as §2

The species named for test [15] is Mus musculus. As to the kind of experiment: Vaginal cornification test in mice at 0.1 ug; cornified nonnucleated cells present (estrus). The class given is functional, organism-based.
The species named for test [16] is Mus musculus. As to the kind of experiment: Vaginal cornification test in mice at 27 ug; predominant cellular component leucocytes (diestrus). The class given is functional, organism-based.
The species named for test [17] is Mus musculus. In words: Vaginal cornification test in mice at 5 ug; predominant cellular component leucocytes (diestrus). Type of test: functional, organism-based. An outline of the steps:
(§4)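 Female NMRI mice (~15 g) were ovariectomized; castration was confirmed at 10 days by leucocyte smears. Mice were primed with estradiol 3-benzoate 0.2 μg, and only responders showing estrus were kept. Groups of three received sc test compound in 0.1 mL olive oil daily for 3 days. Saline vaginal smears were taken 6, 24, 30, 48 and 54 h after the last dose and scored by Allen-Doisy.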

Test [18] deals with T1, Estrogen receptor (Mus musculus). As to the kind of experiment: Inhibitory activity in mouse uterine weight test at 5 ug. The class given is functional. An outline of the steps:
as §3

Test [19] shares this target. In words: Estrogenic activity in uterotrophic test in mice at 180 ug. Type of test: functional. An outline of the steps: (§5)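 Uterine growth stimulation in immature female NMRI mice, 20 days old (14.5 ± 1.2 g), 10 per group. Test compound in 0.1 mL olive oil was given sc daily for 3 days. Uteri were excised 24 h after the final injection and weighed. Effect is reported as mean ± SD.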

For test [20] the target is unchanged. As to the kind of experiment: Antiestrogenic activity in uterotrophic test in mice at 27 ug. Type of test: functional. An outline of the steps: as §2
The target is the same in test [21]. In words: Inhibitory activity in mouse uterine weight test at 80 ug. The class given is functional. The procedure, abridged: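 Immature female NMRI mice, 20 days old (14.5 ± 1.2 g), in random groups of 10. They received sc injections daily for 3 days of 0.1 mL olive oil containing test compound, with estrone 0.1 μg given to stimulate uterine growth. Uteri were removed 24 h after the last injection and weighed (mean ± SD). Result is percent inhibition of the estrone-stimulated uterine weight gain.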

The target is the same in test [22]. In words: Estrogenic activity in uterotrophic test in mice at 0 ug. Type of test: functional. An outline of the steps: as §5
Test [23] has the same target. As to the kind of experiment: Antiestrogenic activity in uterotrophic test in mice at 240 ug. The class given is functional. The procedure, abridged:
as §2

Test [24] has the same target. As to the kind of experiment: Estrogenic activity in uterotrophic test in mice at 533 ug. The class given is functional. The procedure, abridged:
(§6)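 Immature (20-day-old) female NMRI mice, 14.5 ± 1.2 g, randomized into groups of 10. Given the test compound sc daily for 3 days in 0.1 mL olive oil. Uteri removed 24 h after the last injection; uterine weight taken as the read-out, means ± SD. Dose in μg.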

The target is the same in test [25]. In words: Antiestrogenic activity in uterotrophic test in mice at 2.7 ug. Type of test: functional. The procedure, abridged: as §2
The species named for test [26] is Mus musculus. In words: Vaginal cornification test in mice at 2.7 ug; predominant cellular component leucocytes (diestrus). Type of test: functional, organism-based.
Test [27] concerns the target T1, Estrogen receptor (Mus musculus). In words: Inhibitory activity in mouse uterine weight test at 240 ug. Type of test: functional. An outline of the steps: as §3
For test [28] the target is unchanged. In words: Inhibitory activity in mouse uterine weight test at 2.7 ug. The class given is functional. The procedure, abridged: as §3
Test [29] shares this target. As to the kind of experiment: Estrogenic activity in uterotrophic test in mice at 20 ug. Type of test: functional. The procedure, abridged: as §5
The target is the same in test [30]. In words: Antiestrogenic activity in uterotrophic test in mice at 80 ug. The class given is functional. An outline of the steps:
as §2

Test [31] shares this target. In words: Estrogenic activity in uterotrophic test in mice at 60 ug. Type of test: functional. An outline of the steps:
as §6

For test [32] the target is unchanged. As to the kind of experiment: Inhibitory activity in mouse uterine weight test at 27 ug. Type of test: functional. An outline of the steps:
as §3

The target is the same in test [33]. In words: Estrogenic activity in uterotrophic test in mice at 2 ug. The class given is functional. An outline of the steps:
as §5

The species entered for test [34] is Mus musculus. In words: Vaginal cornification test in mice at 0 ug; predominant cellular component leucocytes (diestrus). Type of test: functional, organism-based. The procedure, abridged:
as §4

Test [35] is filed under the species Mus musculus. In words: Predominant components of vaginal smear at a compound concentration of 240 ug was determined using vaginal cornification test; leucocytes (</= 50%), nucleated and cornified, nucleated cellscharacteristic of antiestrogens. The class given is functional, organism-based.
The species named for test [36] is Mus musculus. As to the kind of experiment: Predominant components of vaginal smear at a compound concentration of 80 ug was determined using vaginal cornification test; leucocytes (</= 50%), nucleated and cornified, nucleated cellscharacteristic of antiestrogens. The class given is functional, organism-based.
Test [37] has as its target T1, Estrogen receptor (Mus musculus). In words: Antiestrogenic activity in uterotrophic test in mice at 5 ug. Type of test: functional. An outline of the steps:
as §2

T1 sequence (O08537 whole entry, looked up): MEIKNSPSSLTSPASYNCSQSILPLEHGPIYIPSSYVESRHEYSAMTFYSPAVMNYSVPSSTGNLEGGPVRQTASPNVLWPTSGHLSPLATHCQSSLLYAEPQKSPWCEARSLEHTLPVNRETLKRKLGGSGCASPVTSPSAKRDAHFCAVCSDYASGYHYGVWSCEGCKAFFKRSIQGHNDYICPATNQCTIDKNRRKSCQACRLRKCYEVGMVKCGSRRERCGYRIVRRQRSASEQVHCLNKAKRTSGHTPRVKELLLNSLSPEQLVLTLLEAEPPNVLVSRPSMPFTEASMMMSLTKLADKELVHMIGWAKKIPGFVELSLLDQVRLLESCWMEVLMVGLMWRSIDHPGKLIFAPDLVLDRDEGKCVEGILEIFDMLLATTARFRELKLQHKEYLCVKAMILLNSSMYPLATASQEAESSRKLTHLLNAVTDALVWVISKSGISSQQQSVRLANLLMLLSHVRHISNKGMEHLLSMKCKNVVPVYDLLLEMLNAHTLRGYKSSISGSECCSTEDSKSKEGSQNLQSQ
T1 sequence (P19785 whole entry, looked up): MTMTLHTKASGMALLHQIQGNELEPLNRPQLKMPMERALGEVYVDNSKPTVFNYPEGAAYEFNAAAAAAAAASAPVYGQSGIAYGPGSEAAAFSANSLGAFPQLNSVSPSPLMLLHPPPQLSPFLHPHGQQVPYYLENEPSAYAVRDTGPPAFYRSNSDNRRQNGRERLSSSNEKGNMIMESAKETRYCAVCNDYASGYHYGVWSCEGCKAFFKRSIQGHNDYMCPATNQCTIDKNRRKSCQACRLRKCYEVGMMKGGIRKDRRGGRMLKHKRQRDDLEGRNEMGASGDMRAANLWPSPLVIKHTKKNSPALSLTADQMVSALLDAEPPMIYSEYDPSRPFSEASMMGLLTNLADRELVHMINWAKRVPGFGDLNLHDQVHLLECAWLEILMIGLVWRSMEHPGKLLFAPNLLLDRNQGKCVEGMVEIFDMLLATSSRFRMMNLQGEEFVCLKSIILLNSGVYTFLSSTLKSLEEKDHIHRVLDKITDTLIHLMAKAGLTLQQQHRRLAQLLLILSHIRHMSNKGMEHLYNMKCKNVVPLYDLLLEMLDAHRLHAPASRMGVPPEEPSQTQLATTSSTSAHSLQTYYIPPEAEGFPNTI

For the compound `CC/C(=C(\c1ccccc1)c1ccc(OCCN(C)C)cc1)c1ccccc1` [TAMOXIFEN], the Cell number in the test with MCF7 [1] was determined as 34600; in the test on MCF7 [2], 38000; in the test on MCF7 [5], 32900. The T/C (as a rule, the ratio of treated to control) was determined as 79% in the test on MCF7 [3], 87% with MCF7 [4] and 75% in the test with MCF7 [6].

Turning to `CCCCCC(c1cccc(O)c1)C(CCCCC)c1cccc(O)c1` (centres undefined), the Effect in test [7] amounted to 39.5; in test [8], 34.6; in test [11] it was 34.2; in test [14] it was 10.5. The figures for the inhibition in test [9], in test [10] and in [13] were 15%, 14% and 5%, respectively. In test [12], this compound yielded a Ka of 3.3e+06 M⁻¹.

Consider `C[C@]12CC[C@@H]3c4ccc(O)cc4CC[C@H]3[C@@H]1CCC2=O`, for which, in the test listed under Mus musculus [15], the outcome was Active.

Take `CC(C)CC(c1cccc(O)c1)C(CC(C)C)c1cccc(O)c1` (centres undefined): the outcome in the test filed under Mus musculus [16], in the test listed under Mus musculus [17], in the test listed under Mus musculus [26] and in the test filed under Mus musculus [34] was inactive. For the same compound, the inhibition (in general, the change of the read-out against control, counted positive when it falls) in test [18] stood at 18%; in [21], 28%; in test [27] it was 27%; in test [28], 4%; in test [32], 22%. Moreover, the Effect in test [19] was 32.6; in test [20], 33.2; in test [22] it was 10; in [23], 31.7; in test [24] it was 31.3; in [25], 38.1. Further, the Effect in test [29] was 14.5; in [30] it was 31.5; in [31] it was 19; in [33] it was 11.8; in [14], 11.4; in [37], 34.1. The Ka in [12] turned out to be 110000 M⁻¹. Also, the Activity result in the test listed under Mus musculus [35] and in the test filed under Mus musculus [36] was “Weak activity” each time.

(Values after ChEMBL document CHEMBL1121898, “Potential antiestrogens. Synthesis and evaluation of mammary tumor inhibiting activity of 1,2-dialkyl-1,2-bis(3'-hydroxyphenyl)ethanes” (1981).)
